Measurements published in publication PMC5919120 (Journal of immunology (Baltimore, Md. : 1950), 2018).

Tested on: HCMEC/D3 cells
Assay: Cellular binding assay by flow cytometry
Format: cell-based, human
Settings: p<0.001, n=3
In short: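 HCMEC/D3 cells grown at 37°C in 5% CO2 to 70% confluence, detached, and pre-treated with heparanase I (10 U/ml) and III (2 U/ml) for 1.5 h at 37°C. Cells were then incubated 1 h on ice in 1% BSA/PBS with Atto 425-labelled CXCL8 or FITC-labelled peptide (5 µg/ml). Cells were washed twice (500 x g, 5 min) and signal read by flow cytometry; mean ± SE, n=3.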

CXCL8: recombinant human CXCL8, labelled with Atto 425 for binding assays
binding to HCMEC/D3 cells pre-treated with heparanase I&III: significantly reduced
